Assay results gathered from unrelated publications.
Compare with care: the assays were run in different laboratories.
Target: Protein kinase C epsilon type (PRKCE, Homo sapiens, UniProt Q02156)
One construct used (Q02156 1-737): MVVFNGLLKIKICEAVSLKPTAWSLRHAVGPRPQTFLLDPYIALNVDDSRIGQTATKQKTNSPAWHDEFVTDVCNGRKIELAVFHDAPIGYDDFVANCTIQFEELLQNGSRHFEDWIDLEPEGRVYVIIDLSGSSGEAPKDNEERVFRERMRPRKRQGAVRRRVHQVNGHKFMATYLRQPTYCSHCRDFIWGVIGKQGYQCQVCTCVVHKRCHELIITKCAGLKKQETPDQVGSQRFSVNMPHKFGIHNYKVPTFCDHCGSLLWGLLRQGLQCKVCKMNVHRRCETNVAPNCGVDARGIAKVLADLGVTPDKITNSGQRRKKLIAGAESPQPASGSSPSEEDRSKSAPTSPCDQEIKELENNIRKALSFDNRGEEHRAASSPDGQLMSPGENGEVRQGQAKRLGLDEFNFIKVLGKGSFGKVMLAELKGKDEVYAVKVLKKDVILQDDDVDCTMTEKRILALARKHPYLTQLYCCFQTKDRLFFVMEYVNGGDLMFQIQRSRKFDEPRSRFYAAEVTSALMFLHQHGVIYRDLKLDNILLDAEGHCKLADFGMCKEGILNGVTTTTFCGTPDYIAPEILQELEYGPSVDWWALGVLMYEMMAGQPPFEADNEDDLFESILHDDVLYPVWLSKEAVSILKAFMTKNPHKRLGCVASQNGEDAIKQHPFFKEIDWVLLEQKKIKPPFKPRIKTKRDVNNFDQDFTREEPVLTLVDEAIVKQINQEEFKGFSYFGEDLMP

O=C1Nc2ccc(Cl)cc2C1=Cc1cc(Cl)c(O)c(Cl)c1 — remaining signal (cell-free assay; 0.5 µM): 100%
CC/C(=N\NC(=O)NCc1cccc(O)c1)c1ccc(O)c(C)c1O — inhibition (enzyme activity, inhibitor; 0.1 µM): 19.6%
CC(C)(C)c1nc(-c2cccc(NS(=O)(=O)c3c(F)cccc3F)c2F)c(-c2ccnc(N)n2)s1 — remaining activity (enzyme activity, inhibitor, radiometric; 1 µM): 132%
CCCS(=O)(=O)Nc1ccc(F)c(C(=O)c2c[nH]c3ncc(-c4ccc(Cl)cc4)cc23)c1F — inhibition (enzyme activity, inhibitor; 1 µM): < 10%
O=C(Nc1cccnn1)N1CCC(=Cc2cccc(Oc3ccc(C(F)(F)F)cn3)c2)CC1 — remaining binding (cell-free assay, competition with immobilised ligand; 1 µM): 82%
Nc1nc(Nc2ccc(S(N)(=O)=O)cc2)nn1C(=O)c1c(F)cccc1F — remaining signal (cell-free assay; 0.5 µM): 97.2%
COc1cc2ncnc(Nc3ccc(Oc4ccccc4)c(C)c3C)c2cc1OC — inhibition (enzyme activity, inhibitor; 1 µM): -5%
CNC(=O)Nc1ccc2c(c1)CC[C@@]21OC(=O)N(CC(=O)N(Cc2ccc(F)cc2)[C@@H](C)C(F)(F)F)C1=O — remaining binding (cell-free assay, competition with immobilised ligand; 1 µM): 22%
COc1ccc(COc2ccc(Cc3cnc(N)nc3N)cc2OC)cc1 — remaining signal (cell-free assay; 0.5 µM): 95.7%
O=C(CSc1nc2nccnc2c(=O)n1CCc1ccccc1)Nc1nccs1 — inhibition (enzyme activity, inhibitor; 10 µM): -23%
CCOC(=O)c1cc2cc(-c3cc(C(=O)NCc4ccc(C(=O)O)cc4)nn3C)ccc2[nH]1 — remaining binding (cell-free assay, competition with immobilised ligand; 0.1 µM): 90%
CN1CC(Oc2cnc(C#N)cc2-c2ccn3nc(NC(=O)C4CC4)cc3c2)C1 — inhibition (enzyme activity, inhibitor; 1 µM): 6%
CCN(CC)CCNC(=O)c1c(C)[nH]c(/C=C2\C(=O)Nc3ccc(F)cc32)c1C — inhibition (enzyme activity, inhibitor; 10 µM): 21%
COc1cc(Cl)c(C(=O)N[C@@H](CN[C@H]2CC[C@@H](N)CC2)Cc2ccc(C#N)cc2)cc1-c1ccc(CN[C@H](C)c2ccc(C)cc2)o1 — remaining activity (enzyme activity, inhibitor; 1 µM): 85%
CN([C@@H]1CCc2c(CC(=O)O)c3cc(S(C)(=O)=O)ccc3n2C1)S(=O)(=O)c1ccc(F)cc1 — remaining binding (cell-free assay, competition with immobilised ligand; 1 µM): 87%
Cc1ccc(C(=O)Nc2ccc(CN3CCN(C)CC3)c(C(F)(F)F)c2)cc1C#Cc1cnc2cccnn12 — remaining activity (enzyme activity; 23.5 nM): 77%
CC(C)c1ccc(NC(=O)c2cccs2)c(-c2nc3ccccc3[nH]c2=O)c1 — activity vs control (enzyme activity, inhibitor; 1 µM): 109%
CCCCN(CCCC)C(=O)CN1C[C@@H](c2cc(OC)c3c(c2)OCO3)[C@H](C(=O)O)[C@H]1CC(C)(C)CCC — remaining binding (cell-free assay, competition with immobilised ligand; 1 µM): 100%
Cn1cncc1C1=CN(c2ncnc3[nH]cnc23)CCS1 — inhibition (enzyme activity, inhibitor, radiometric; 50 nM): 25.8%
O=C(O)c1cc(-c2ccc(C3CCNCC3)cc2)c2ccc(-c3ccc(C(F)(F)F)cc3)cc2c1 — remaining binding (cell-free assay, competition with immobilised ligand; 1 µM): 100%
CN(C)C[C@H]1CCn2c(c(C3=C(c4cn(C)c5ccccc45)C(=O)NC3=O)c3ccccc32)C1 — remaining signal (cell-free assay; 0.5 µM): 2.73%
Cc1nc(Cc2cccc(C(F)(F)F)c2)sc1-c1ccc(C(N)=O)nc1 — remaining binding (cell-free assay, competition with immobilised ligand; 1 µM): 100%
CC(C)(O)[C@H]1CC[C@H](Nc2ccc3ncc(-c4cccc(C(F)(F)F)c4)n3n2)CC1 — remaining activity (enzyme activity, inhibitor; 1 µM): 60.1%
O=C(Nc1cccnn1)N1CC(C/C=C/c2cncc(Oc3ccc(C(F)(F)F)cn3)n2)C1 — remaining binding (cell-free assay, competition with immobilised ligand; 1 µM): 100%
O=C(Nc1cnn(-c2csc(C(=O)NC3COC3)c2)c1)Nc1c(F)cccc1Cl — remaining activity (enzyme activity, inhibitor; 5 µM): 94.2%
